Reference: ChEMBL document CHEMBL5055625, “Saturated Oxo Fatty Acids (SOFAs): A Previously Unrecognized Class of Endogenous Bioactive Lipids Exhibiting a Cell Growth Inhibitory Activity” (J Med Chem, 2021)
The source made the active and inactive calls. The rule behind the calls is not given here.

Assays:
A549 [1] = test: Growth inhibition of human A549 cells at 50 microM measured after 72 hrs by MTT assay; assay type: functional; conditions: for inhibition of growth at 50 µM: read-out: GI
In short: (§1)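 A549, Caco-2 and SF268 cells were grown in DMEM (4.5 g/L glucose) with 10% heat-inactivated FBS and pen-strep at 37 °C, 5% CO2. After 24 h, medium was replaced with compound at 10, 25, 35, 50 or 75 μM (final 0.5% DMSO; vehicle controls) for 72 h. MTT (0.25 mg/mL final) was added for 3 h, formazan was dissolved in DMSO, and A570 minus A690 was read. Triplicate wells per condition were normalized to DMSO control as 100%; IC50 was taken from dose-response curves over ≥3 experiments.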

A549 [2] = test: Growth inhibition of human A549 cells measured after 72 hrs by MTT assay; assay type: functional, cell-based; conditions: A549, 72 h; in short: as §1
Caco-2 = test: Growth inhibition of human Caco-2 cells up to 75 uM measured after 72 hrs by MTT assay; assay type: functional, cell-based; in short: as §1
SF-268 = test: Growth inhibition of human SF-268 cells upto 75 microM measured after 72 hrs by MTT assay; assay type: functional, cell-based; in short: as §1
HUVEC = test: Growth inhibition of HUVEC cells upto 75 microM measured after 72 hrs by MTT assay; assay type: cell-based; conditions: human
A549 [3] = test: Antitumor activity against human A549 cells assessed as decrease in c-myc mRNA expression measured at 50 microM by RT-PCR analysis; assay type: functional, cell-based
In short: (§2)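 A549 cells were treated with 50 μM compound alongside DMSO controls. mRNA levels were measured by quantitative real-time RT-PCR and expressed relative to the DMSO control.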

A549 [4] = test: Antitumor activity against human A549 cells assessed as decrease in STAT3 mRNA expression measured at 50 microM by RT-PCR analysis; assay type: functional, cell-based; in short: as §2
A549 [5] = test: Down regulation of […] protein expression in human A549 cells measured at 50 uM by Western blot analysis; assay type: functional, cell-based
In short: (§3)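 A549 cells were treated with 50 μM compound or DMSO and lysed in RIPA buffer; lysates were spun at 17 000g for 15 min at 4 °C and protein was measured by Bradford assay. 35 μg of protein was run on SDS-PAGE and semidry-transferred to nitrocellulose, then blocked 1 h in 5% BSA/TBS-0.1% Tween-20. Blots were probed overnight at 4 °C with anti-phospho-STAT3 and anti-STAT3 (1:1000) plus β-actin (1:20 000) as loading control, followed by secondary antibodies for 1.30 h at r.t.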

[6] = target: Signal transducer and activator of transcription 3 (Homo sapiens) (UniProt P40763); test: Inhibition of phosphorylated STAT3 expression in human A549 cells measured at 50 uM by Western blot analysis; assay type: cell-based; in short: as §3
Chain of Signal transducer and activator of transcription 3 (Homo sapiens) (P40763 whole entry): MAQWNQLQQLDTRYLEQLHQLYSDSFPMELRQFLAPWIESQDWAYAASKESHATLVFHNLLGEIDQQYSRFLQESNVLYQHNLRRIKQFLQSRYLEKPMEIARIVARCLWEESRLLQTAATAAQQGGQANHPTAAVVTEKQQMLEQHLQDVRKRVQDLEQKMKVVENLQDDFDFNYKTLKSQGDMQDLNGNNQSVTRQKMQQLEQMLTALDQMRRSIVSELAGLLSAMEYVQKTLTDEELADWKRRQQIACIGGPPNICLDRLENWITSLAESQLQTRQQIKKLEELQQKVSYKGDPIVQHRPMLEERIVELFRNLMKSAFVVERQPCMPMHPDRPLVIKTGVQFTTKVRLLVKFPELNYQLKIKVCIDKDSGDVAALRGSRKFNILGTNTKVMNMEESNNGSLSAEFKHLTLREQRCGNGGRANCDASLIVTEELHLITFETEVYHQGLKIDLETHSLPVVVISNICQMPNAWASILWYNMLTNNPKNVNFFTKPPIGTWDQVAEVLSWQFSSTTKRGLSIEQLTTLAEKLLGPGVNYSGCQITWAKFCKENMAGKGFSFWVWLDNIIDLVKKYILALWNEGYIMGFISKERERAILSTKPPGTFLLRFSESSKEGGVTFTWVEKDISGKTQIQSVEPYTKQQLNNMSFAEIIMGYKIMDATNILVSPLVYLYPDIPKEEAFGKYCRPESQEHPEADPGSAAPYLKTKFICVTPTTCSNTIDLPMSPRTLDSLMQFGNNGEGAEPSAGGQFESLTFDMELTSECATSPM

Compound | inhibition of growth at 50 µM (A549 [1]) [%] | IC50 (A549 [2]) [µM] | growth inhibition (GI) (Caco-2) | growth inhibition (GI) (SF-268) | Activity (HUVEC) | Activity (A549 [3]) | Activity (A549 [4]) | Activity (A549 [5]) | inhibition [6] | growth inhibition (GI) (A549 [1])
CCCCCCCCCCCCC(=O)CCCCC(=O)O | > 50 | 26 | inactive | inactive | Non-Toxic | Active | Active | Active | Active | –
CCCCCCCCCCCCCCCCCC(=O)O | – | – | – | – | – | – | – | – | – | inactive
CCCCCCCCCCCCCCCC(=O)O | – | – | – | – | – | – | – | – | – | inactive
CCCCCCCCCCCC(=O)CCCCCC(=O)O | > 50 | 28 | inactive | inactive | – | Active | Active | Active | Active | –
CCCCCCCCCCCCCC(=O)CCCC(=O)O | > 50 | 49 | – | – | – | – | – | – | – | –
CCCCCCCCCCC[C@@H](O)CCCCCC(=O)O | > 50 | – | – | – | Non-Toxic | – | – | – | – | –
CCCCCCCCCC(O)CCCCCCCC(=O)O (stereo not drawn) | > 50 | – | – | – | – | – | – | – | – | –
CCCCCCCCCCC(=O)CCCCCCC(=O)O | > 50 | 37 | inactive | inactive | – | – | – | – | – | –
